Experimental data pooled from the literature.

Structure (SMILES)	test system	setting	half-life [h]
C=C(C[C@H](N)C(=O)O)C(=O)NCc1ccc(F)cc1	male CD-1 mouse, plasma	intravenous, 2.5 mg/kg	0.8
COc1ccc(C[C@@H](C(=O)NO)n2cc(CNS(=O)(=O)c3ccc(-c4ccccc4)s3)nn2)cc1	female CD-1 mouse, plasma	intraperitoneal, 50 mg/kg	0.5
CN1CCC[C@H](CN2c3ccccc3Sc3ccccc32)C1.Cl	mouse, plasma	intraperitoneal, 32 mg/kg, single dose	2.82
COc1cc2c(Nc3ccc(Cl)c(Cl)c3F)ncnc2cc1OC[C@@H]1C[C@@H]2CN(C)C[C@@H]2C1	FVB mouse, brain	oral, 70 mg/kg, single dose	13.3
COC(=O)C1=C(C)OC(C)=C(C(C)=O)C1c1ccc(Cl)c(C(F)(F)F)c1 (stereo not shown)	C57BL/6 mouse, plasma	intravenous, 10 mg/kg	0.25
Cc1cc(NC(=O)c2cccc3cc(-c4cccc5[nH]nc(N)c45)ccc23)ccc1F	male CD-1 mouse, plasma	oral, 10 mg/kg	2.15
CN(C)C/C=C/C(=O)Nc1ccc(O[C@@H]2CCC[C@@H](Nc3ncc(Cl)c(-c4c[nH]c5ccccc45)n3)C2)cc1	male Swiss mouse, plasma	intravenous, 3 mg/kg	2.25
C=CC(=O)N1C[C@H](n2c(C#CC3CC3)c(C(=O)N[C@H](C)c3ccccc3)c3c(N)ncnc32)C[C@@H]1C	male nude mouse, plasma	oral, 6.25 mg/kg, single dose	2.15
COc1ccc([C@@]23Oc4cc(OC)cc(OC)c4[C@]2(O)[C@H](O)[C@H](C(=O)N(C)C)[C@H]3c2ccccc2)cc1	mouse, plasma	intravenous, 5 mg/kg	1.5
CCc1cc(OC)c2nccc(N3CCc4c(cc(Cn5ccnc5)cc4-c4cn(C)nc4C(F)(F)F)C3=O)c2c1	male CD-1 mouse, plasma	oral, 150 mg/kg	1.6
COc1nc(-c2cc(C)c(N[C@@H](C)c3ccc(F)cc3)nn2)ccc1-n1cnc(C)c1	male CD-1 mouse, plasma	intravenous, 1 mg/kg, single dose	2.93
CNC(=O)[C@H](Cc1c[nH]cn1)NC(=O)CN(CCCc1ccccc1)CC(=O)O	male C57BL/6 mouse, plasma	intraperitoneal, 30 mg/kg	0.15
C[C@H]1CCCN1Cc1nc2cc(NC(=O)c3ccc4c(cnn4C)c3)ccc2[nH]1	female BALB/c mouse, plasma	oral, 100 mg/kg	0.83
Cc1cc(Nc2ccc(S(F)(F)(F)(F)F)cc2)n2ccnc2n1	male Swiss mouse, plasma	oral, 100 mg/kg, single dose	5.8
CCc1cc(C(=O)NC)c2nccc(N3CCc4c(cc(Cn5ccnc5)cc4-c4cn(C)nc4C(F)(F)F)C3=O)c2c1	male CD-1 mouse, plasma	oral, 50 mg/kg	1.5
Cc1noc(-c2ccc(CSCCC(=O)O)cc2)c1NC(=O)O[C@H](C)c1ccccc1Cl	mouse, plasma	intravenous, 5 mg/kg	0.49
COc1ccc2c3c1O[C@H]1C[C@@H](OC(=O)c4ccccc4)C=C[C@@]31CCN(C)C2	mouse, blood	intravenous, 3 mg/kg	0.48
Cc1cc(C)cc(NC(=O)c2cnn(-c3ccc(C(C)C)cc3)c2C2CCNCC2)c1	SCID mouse, plasma	oral, 50 mg/kg, single dose	~2
COc1cc(OC)c2nccc(N3CCc4c(cc(Cn5ccnc5)cc4-c4cn(C)nc4C(F)(F)F)C3=O)c2c1	male CD-1 mouse, plasma	intravenous, 3 mg/kg	0.5
NCC1CCN(c2nc(-c3ccncc3)nc3sc4c(c23)CCCC4)CC1	female CD-1 mouse, plasma	intravenous, 10 mg/kg	2.8
Oc1nc2nonc2cc1Nc1ccc(OC(F)(F)F)cc1C(F)(F)F	male C57BL/6 mouse, plasma	oral, 10 mg/kg	> 15
CC=Cc1ccc(O)c(OC)c1	mouse, brain	intranasal, 100 mg/kg	0.294

Structure (SMILES)	test system	setting	half-life [h]
CNC(=O)c1ccccc1Nc1cc(Nc2cc(C)c(C3CCN(CCCCCCNC(=O)COc4cccc5c4C(=O)N(C4CCC(=O)NC4=O)C5=O)CC3)cc2OC(C)C)ncc1C(F)(F)F (stereo not shown)	male Swiss mouse, plasma	intraperitoneal, 10 mg/kg	6.1
CNC(=O)c1cc(OC)cc2c(N3CCc4c(cc(Cn5ccnc5)cc4-c4cn(C)nc4C(F)(F)F)C3=O)ccnc12	male CD-1 mouse, plasma	intravenous, 3 mg/kg	1.1
CC(C)(C)c1ccc(O)c(CN(Cc2cc(C(C)(C)C)ccc2O)C2CCC(NC(N)=O)CC2)c1 (stereo not shown)	male C57BL/6 mouse, plasma	oral, 10 mg/kg, single dose	2.7
CNC(=O)c1cc(Oc2ccc(NC(=O)Nc3ccc(Cl)c(C(F)(F)F)c3)c(F)c2)ccn1	male mouse, plasma	oral, 10 mg/kg, single dose	14.9
NC[C@@H]1O[C@H](O[C@H]2[C@@H](O)[C@H](O[C@@H]3[C@@H](O)[C@H](N)C[C@H](N)[C@H]3O[C@H]3O[C@H](CO)[C@@H](O)[C@H](O)[C@H]3N)O[C@@H]2CO)[C@H](N)[C@@H](O)[C@@H]1O	male BALB/c mouse, plasma	intravenous, 15 mg/kg	2.6
COc1ccc2nccc(N3CCc4c(cc(Cn5ccnc5)cc4-c4cn(C)nc4C(F)(F)F)C3=O)c2c1	male CD-1 mouse, plasma	oral, 50 mg/kg	0.8
CC[C@H](C)[C@@H]1NC(=O)[C@@](C)(NC(=O)[C@H](CCCNC(=N)N)NC(=O)[C@H](CC(C)C)NC(=O)[C@@H](NC(=O)[C@H](CCC(N)=O)NC(=O)[C@H](CC(C)C)NC(C)=O)[C@@H](C)O)CCCC=CCCC[C@@](C)(C(=O)N[C@@H](CC(C)C)C(=O)N[C@@H](Cc2ccc3ccccc3c2)C(N)=O)NC(=O)[C@H](CCCNC(=N)N)NC(=O)[C@H](CCC(N)=O)NC1=O	male BALB/c mouse, plasma	intravenous, 15 mg/kg	1.8
CCc1ccc(Cc2cc([C@@H]3O[C@H](CO)[C@@H](O)[C@H](O)[C@H]3O)cc3c2CCC3)cc1	male C57BL/6 mouse, plasma	oral, 3 mg/kg	3.1
Cn1cnc2c(F)c(Nc3ccc(Br)cc3Cl)c(C(=O)NOCCO)cc21	nude mouse, liver	oral, 5 mg/kg, single dose, tumour-bearing	3.5
COc1ccc(NC(=O)N2CCCCN3[C@H](CN(C)S(C)(=O)=O)[C@H](c4ccc(C#Cc5ccccc5)cc4)[C@@H]3C2)cc1	mouse, plasma	intravenous	5
CCCc1c(C2CCCCN2CCN2CCOCC2)[nH]c2cc(OC(F)(F)F)ccc12 (stereo not shown)	male mouse, plasma	oral, 30 mg/kg	11
COc1nc(-c2cc(C)c(N[C@@H](C)c3cc(F)cc(F)c3)nn2)ccc1-n1cnc(C)c1	male CD-1 mouse, plasma	intravenous, 1 mg/kg, single dose	3.1
Cc1nc(-c2cnc(NC(C)C)n(C)c2=O)ccc1Oc1ccnc(-c2cnn(C)c2)c1	female mouse, plasma	oral, 15 mg/kg, single dose	6.85
COc1ccc(C(O)COc2ccc(-c3csc(-c4ccc(OCC(O)c5ccc(OC)c(OC)c5)cc4)n3)cc2)cc1OC (stereo not shown)	C57BL/6 mouse, plasma	oral, 30 mg/kg	4.3
O=C(Nc1ccc(C(F)(F)F)cc1)N1CCC(Cc2cccc(Oc3ccc(C(F)(F)F)cn3)c2)CC1	male Swiss mouse, blood	oral, 1 mg/kg	5.1
OC[C@H]1O[C@@H](c2ccc(Cl)c(Cc3ccc(O[C@H]4CCOC4)cc3)c2)[C@H](O)[C@@H](O)[C@@H]1O	CD-1 mouse, plasma	oral, 10 mg/kg	0.5
CNCCN(C)c1cc(C#N)cc(CCc2cc(C)cc(N)n2)c1	male BALB/c mouse, brain	intravenous, 2 mg/kg	24.8
CNC(=O)[C@H](Cc1c[nH]cn1)NC(=O)CN(CCCc1ccccc1)CC(=O)OC	male C57BL/6 mouse, plasma	intraperitoneal, 30 mg/kg	0.117
Cc1ccc2cncc(N3CCc4c(cc(Cn5ccnc5)cc4-c4cn(C)nc4C(F)(F)F)C3=O)c2c1	male CD-1 mouse, plasma	oral, 50 mg/kg	2
CCOc1ccc(Cc2cc([C@@H]3O[C@H](CO)[C@@H](O)[C@H](O)[C@H]3O)ccc2Cl)cc1	male C57BL/6 mouse, plasma	intravenous, 1 mg/kg	3.4
CC(C)Oc1c(NC(=O)c2ccc(NC(=O)[C@H](CC(N)=O)NC(=O)c3ccc(NC(=O)c4ccc(C#N)cc4)cc3)cc2)ccc(C(=O)Nc2ccc(C(=O)O)cc2)c1O	male CD-1 mouse, plasma	subcutaneous, 5 mg/kg, single dose	1.65
